Assay results as given in PubChem BioAssay AID504495 (The Scripps Research Institute Molecular Screening Center, 2011).

Molecular target: Platelet-activating factor acetylhydrolase 2, cytoplasmic (Mus musculus) (UniProt Q8VDG7)
Assay: PAFAH2 inhibition in cultured cells, late-stage follow-up, cell-based, gel-based competitive ABPP, fluorescence, powder samples (AID 504495)
Settings: BW5147 murine T cells, in situ gel ABPP, FP-Rh, 4 h; at 0.03 µM; stronger effect = higher value
Method in brief: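 Test system: murine BW5147 T cells; probe or stimulus: rhodamine fluorophosphonate probe (FP-Rh), 2 µM final; times: cells 4 h 37 °C, probe 30 min 25 °C; signal: in-gel fluorescence scan after SDS-PAGE, PAFAH2 band optical density; read-out basis: % inhibition versus DMSO-treated cells; controls: DMSO-treated cells, blank gel background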

Chain of Platelet-activating factor acetylhydrolase 2, cytoplasmic (Mus musculus) (Q8VDG7 whole entry, looked up): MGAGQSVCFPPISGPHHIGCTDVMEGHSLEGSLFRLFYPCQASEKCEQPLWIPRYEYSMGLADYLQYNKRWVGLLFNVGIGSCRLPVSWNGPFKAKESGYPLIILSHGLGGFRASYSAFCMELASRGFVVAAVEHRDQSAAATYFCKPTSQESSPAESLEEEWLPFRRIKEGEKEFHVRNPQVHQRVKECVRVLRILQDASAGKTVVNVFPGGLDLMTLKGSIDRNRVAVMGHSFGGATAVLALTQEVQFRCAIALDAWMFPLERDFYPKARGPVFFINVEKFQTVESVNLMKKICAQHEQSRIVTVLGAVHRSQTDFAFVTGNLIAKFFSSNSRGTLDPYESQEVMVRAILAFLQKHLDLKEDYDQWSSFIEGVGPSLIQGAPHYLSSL

inhibition: 100%
Compound: O=C(N1CCCC1)n1ncc(-c2ccc(-c3ccccc3)cc2)n1
